MC4R barr agon: agonists of human melanocortin 4 receptor (MC4R) beta-arrestin; P32245; U2OS MC4R beta-arrestin complementation, luminescence; percent of melanotan II response, DMSO zero; activation, % at 8.9 µM; actives 0.98% (n = 360,000); AID 540308;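 active means activation above a per-plate cutoff, the mean activation of sample wells on that plate plus 3 SD, cut at about 8% in these data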
MC4R antagonist: blocks human MC4R cAMP signaling; actives 0.48% (n = 360,000); MC4R-expressing cells, MTII-stimulated cAMP, LANCE TR-FRET; P32245; inhibition, % at 6.5 µM; AID 540295;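 active means inhibition above its plate's cutoff, the mean of tested wells on that plate plus 3 SD, cut at about 29% in these data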
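Test system: U2OS cells stably expressing human melanocortin 4 receptor (MC4R); also added: Melanotan II challenge; compound: 6.5 µM single dose; timing: 30-min compound preincubation, 1-h Melanotan II challenge, 1-h detection, room temperature; signal: Eu-cAMP/anti-cAMP TR-FRET, emission 671 nm; repeats: one well per compound, no replicates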
EP2 antag: inhibitors of human EP2 prostaglandin E2 receptor; actives 0.52% (n = 260,000); C6 glioma cells expressing human EP2, cAMP TR-FRET; cells stimulated with saturating PGE2; inhibition, % at 25 µM; P43116;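 active means percent inhibition above 40 after rounding to a whole number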;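 further: rat C6 glioma host cells with rolipram phosphodiesterase inhibitor present; the protocol text gives 20 µM as final concentration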
Target sequence (P43116 whole entry, looked up): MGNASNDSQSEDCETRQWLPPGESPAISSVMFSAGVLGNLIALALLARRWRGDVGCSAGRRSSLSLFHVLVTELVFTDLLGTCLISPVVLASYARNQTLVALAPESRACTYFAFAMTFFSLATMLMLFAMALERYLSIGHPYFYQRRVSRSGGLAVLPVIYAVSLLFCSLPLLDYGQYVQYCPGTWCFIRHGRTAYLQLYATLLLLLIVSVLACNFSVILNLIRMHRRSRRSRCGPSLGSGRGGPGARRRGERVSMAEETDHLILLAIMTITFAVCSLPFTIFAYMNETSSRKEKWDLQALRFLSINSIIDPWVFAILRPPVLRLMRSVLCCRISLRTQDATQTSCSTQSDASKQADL
Exocytosis inh: blocks lytic granule exocytosis. actives 0.66% (n = 360,000). inhibition, % at 10 µM. AID 651702. TALL-104 LAMP-1 surface exposure, flow cytometry; cells stimulated with thapsigargin and PMA;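 active means inhibition above about 55%, limit read from the data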
T cell modulator: T cell immune modulation candidate | 2C CD8+ T cell-vesicle binding, flow cytometry; hits give low values | AID 2052 | actives 0.068% (n = 330,000) | response (vesicle binding), % at 7 µM;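 active means response, share of CD8 T cells binding vesicles, and their 90th percentile fluorescence all below set limits, cut at about 80% in these data, passing the limit was not always enough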;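 further: values below 100% mean blocked vesicle binding to the CD8+ T cells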
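Assay system – 2C mouse CD8+ T cells · Also added – QL9-loaded Drosophila micro-vesicles · Timing – Cell–vesicle co-incubation 1.5 h at 37 °C, staining 20 min on ice · Signal – flow cytometry of vesicle-bound cells · Measure – percent CD8+ FL2 mean versus row control · Controls – Peptide-free naked vesicles (low) and QL9 vesicles with 0.7% DMSO vehicle (high)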
EP2 mod: modulators of human EP2 prostaglandin E2 receptor; P43116; EP2-expressing cells, cAMP HTRF FRET, PGE2 co-stimulation; induction, % at 25 µM; actives 0.83% (n = 260,000); AID 940;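 active means compounds whose cAMP rise, as percent of the full-agonist control response, exceeds 60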;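 further: rat C6 glioma line stably carrying human EP2 under a CMV promoter; the protocol text gives 20 µM as final concentration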
MC4R barr conf: human MC4R beta-arrestin agonism confirmation; activation, % at 8.9 µM; actives 31% (n = 2,400); U2OS MC4R beta-arrestin recruitment, luminescence; scaled DMSO 0%, Melanotan II 100%; AID 602192; shares compounds with MC4R barr agon;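 active means mean activation across replicates above the hit cutoff set in the earlier primary screen, cut at about 8% in these data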
MOR-DOR barr ag: activates mu-delta opioid heterodimer, MC4R agonist counter-screen; shares compounds with MC4R barr agon; U2OS PathHunter beta-arrestin, beta-gal luminescence; percent of deltorphin B response, DMSO zero; activation, % at 9.2 µM; actives 5.8% (n = 2,400);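 active means mean activation across replicates exceeds the hit threshold derived in the earlier primary screen, cut at about 18% in these data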
Numbers stand for hits; n = inactive; x = no result shown. Compounds with a hit are over-represented: about 2.6% of the library has one in this group of screens.

SMILES | MC4R barr agon | MC4R antagonist | EP2 antag | Exocytosis inh | T cell modulator | EP2 mod | MC4R barr conf | MOR-DOR barr ag
COc1ccc(-c2cc(NC=O)c3ncc(-c4ccc(C(C)=O)cc4)n3c2)cc1OC | 11.2 | n | x | n | x | x | 9.0 | n
COc1ccc(C(=O)N2CCCC2(C)C(=O)O)cc1C(F)(F)F (stereo not drawn) | n | n | x | n | x | x | x | x
O=C(Cc1c(F)cccc1Cl)N1CCCC(c2noc(-c3ccccn3)n2)C1 (stereo not drawn) | x | x | n | x | x | n | x | x
Cc1cc(C)c2nc(-c3ccccn3)cc(C(=O)NCc3ccc(S(N)(=O)=O)cc3)c2c1 | 9.7 | n | n | n | x | n | n | n
COc1ccccc1NC(=O)c1oc2ccccc2c1NC(=O)C1CC1 | 10.1 | n | x | n | n | x | n | n
CC(C)COc1cccc(C(=O)Nc2ccc(N3CCOCC3)cc2N2CCOCC2)c1 | n | n | x | n | n | x | x | x
COc1cc(OC)cc(-n2nnnc2SCC(=O)Nc2ccc(C)c(C)c2)c1 | x | x | n | x | x | n | x | x
CCN1CCN(CCNC(=O)c2ccc(/C=C3\Sc4ccccc4N(Cc4ccccc4F)C3=O)cc2)CC1 | 12.2 | n | n | 72.2 | n | n | 16.9 | n
O=C(COC(=O)c1ccccc1NC(=O)c1ccco1)NCCC1=CCCCC1 | 14 | n | n | n | n | n | n | n
Cc1ccc(C(=O)C(C)OC(=O)CN2C(=O)NC3(CCCC3)C2=O)cc1 (stereo not drawn) | n | n | x | n | n | x | x | x
O=C(O)C1CCN(c2ncccn2)CC1 | n | n | n | n | n | n | x | x
N#C/C(=C\c1ccc(Sc2ccccc2)o1)c1nc2ccccc2[nH]1 | 12 | n | n | n | n | n | n | n
C=CCNc1nc(C(F)(F)F)nc2c1nnn2Cc1ccccc1Cl | 12 | n | n | n | n | n | n | n
CN(CC(=O)Nc1ccc(Cl)cc1)CC(=O)Nc1ccc(F)c(F)c1F | n | n | n | n | n | n | x | x
CN1CCN(c2cc(N3CCc4ccccc4C3)c(F)cc2[N+](=O)[O-])CC1 | 14.5 | n | n | n | n | n | 10.8 | n
Clc1ccc(CN2CC[C@H]3C=CCc4cccc(c43)C2)cc1 | n | n | x | n | n | x | x | x
CCc1ccc(NC(=O)COc2ccc(/C=C(/C#N)c3nc4ccccc4[nH]3)cc2OC)cc1 | 69 | n | n | n | n | n | 17 | 23
O=C(CSc1nc(-c2ccccc2)cs1)Nc1nccs1 | 19 | n | n | n | n | n | n | n
O=C1NC[C@H](CC2CCCCC2)N(CCc2cc(C(F)(F)F)cc(C(F)(F)F)c2)C1=O | x | x | x | n | x | x | x | x
Cc1cc(C(=O)CSc2nnc(-c3ccccc3)n2Cc2ccc3c(c2)OCO3)c(C)n1C | n | n | n | n | n | n | x | x
Cc1ccc(C)c(N2CCN(CCCNC(=O)Cn3cccc3C(=O)c3ccccc3C)CC2)c1 | 12 | n | n | n | n | n | 14 | n
COc1ccc(C(=O)c2coc3c2C(=O)C(=O)c2ccccc2-3)cc1 | 16.9 | n | n | 97.9 | n | n | n | n
COc1ccc(C(=O)Nc2cccc([N+](=O)[O-])c2)cc1Br | 22 | n | n | n | n | x | 8.9 | n
Cc1ccc(CN2CCSc3ccc(C(=O)NC4CCN(Cc5ccccc5)CC4)cc32)cc1 | n | n | n | n | n | n | x | x
CC(NC(=O)COC(=O)c1cc2ccccc2cc1O)c1ccccc1 (stereo not drawn) | 18 | n | x | n | x | x | 12 | n
CCC(=O)N/N=C/c1ccc(-c2ccc([N+](=O)[O-])cc2)o1 | n | n | n | n | n | n | x | x
Cc1nn(Cc2ccccc2Cl)c(C)c1C(=O)NCCN1C(=O)S/C(=C\c2ccccc2)C1=O | 20.5 | n | n | n | n | n | 11.7 | n
CC(=O)Nc1ccc(NC(=S)NC(=O)c2ccc(-c3ccccc3)cc2)cc1 | 36 | n | x | n | n | x | n | n
COc1ccc2[nH]cc(CCNC(=O)c3ccc([N+](=O)[O-])cc3)c2c1 | n | n | n | n | n | n | x | x

Screening data: PubChem BioAssay, several laboratories
